Columns and labels:
SW48 [1] = assay: Antitumor activity against human SW48 cells xenografted in CD-1 nude mouse assessed as tumor growth inhibition at 30 mg/kg, po qd administered for 21 days measured 3 times per week during compound dosing relative to vehicle-treated control; format: functional; conditions: SW48, 504 h, read-out: TGI
Method in brief: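 Randomization into groups (n = 7) at 80–120 mm³ mean tumor volume. Compound was given orally once daily for 21 days in 10% NMP/40% PEG400/50% DI water, top dose 30 mg/kg. Tumor volume (x²y/2) was taken three times weekly, and TGI was calculated against vehicle.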

[2] = Toxicity in po dosed athymic CD1 nude mouse assessed as body weight loss in excess 20% and deemed moribund administered as qd for 21 days measured 3 times per week during compound dosing; format: organism-based; conditions: in vivo
[3] = Oral bioavailability in Sprague-Dawley rat at 5 mg/kg by LC-MS/MS analysis; format: ADME, organism-based; conditions: in vivo
[4] = biological target: Proto-oncogene tyrosine-protein kinase receptor Ret (Homo sapiens, UniProt P07949); assay: Inhibition of human Ret by millipore radiometric assay
Proto-oncogene tyrosine-protein kinase receptor Ret, sequence (P07949 whole entry): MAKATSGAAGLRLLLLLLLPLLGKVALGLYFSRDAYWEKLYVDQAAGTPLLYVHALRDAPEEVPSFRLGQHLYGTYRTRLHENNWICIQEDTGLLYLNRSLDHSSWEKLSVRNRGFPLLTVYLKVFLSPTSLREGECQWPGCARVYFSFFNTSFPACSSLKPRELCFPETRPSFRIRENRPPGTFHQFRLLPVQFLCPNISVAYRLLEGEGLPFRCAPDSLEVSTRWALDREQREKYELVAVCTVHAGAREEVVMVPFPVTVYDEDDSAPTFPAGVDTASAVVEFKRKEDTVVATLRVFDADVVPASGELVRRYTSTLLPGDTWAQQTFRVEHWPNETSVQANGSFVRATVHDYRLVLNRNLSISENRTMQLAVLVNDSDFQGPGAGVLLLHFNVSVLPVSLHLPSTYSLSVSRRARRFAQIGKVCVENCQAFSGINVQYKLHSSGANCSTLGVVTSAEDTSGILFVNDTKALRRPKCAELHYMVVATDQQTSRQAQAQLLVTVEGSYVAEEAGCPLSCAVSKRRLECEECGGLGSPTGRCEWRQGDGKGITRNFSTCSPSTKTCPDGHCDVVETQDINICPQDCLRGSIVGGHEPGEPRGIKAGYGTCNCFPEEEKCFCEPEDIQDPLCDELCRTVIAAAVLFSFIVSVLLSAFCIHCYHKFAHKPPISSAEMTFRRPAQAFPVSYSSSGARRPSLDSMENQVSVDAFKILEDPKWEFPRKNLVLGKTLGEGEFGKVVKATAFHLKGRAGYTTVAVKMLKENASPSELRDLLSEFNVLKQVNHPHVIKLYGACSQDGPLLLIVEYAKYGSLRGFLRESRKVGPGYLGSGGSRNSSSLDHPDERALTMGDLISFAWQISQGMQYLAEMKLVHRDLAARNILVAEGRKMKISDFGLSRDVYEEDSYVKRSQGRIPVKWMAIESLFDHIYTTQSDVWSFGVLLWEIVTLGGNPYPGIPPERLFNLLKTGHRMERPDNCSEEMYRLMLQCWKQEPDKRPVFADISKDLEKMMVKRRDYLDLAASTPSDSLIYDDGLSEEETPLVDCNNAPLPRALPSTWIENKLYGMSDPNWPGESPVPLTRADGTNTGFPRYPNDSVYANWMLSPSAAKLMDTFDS
Method in brief: (§1)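 Radiometric profiling against a 278-kinase panel was done with ATP at Km. Half-maximal inhibitory concentrations were then determined for the kinases most inhibited.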

[5] = Cytotoxicity against human PC3 cells after 5 days by sulforhodamine B assay; format: functional; conditions: PC-3, 120 h
Method in brief: (§2)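 Cancer lines were seeded at 800–6000 cells per well according to growth rate, 24 h before compound overlay. After culture, cells were fixed in situ and stained with sulforhodamine B. GI50 values were derived by curve fitting.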

SK-MEL-5 = assay: Cytotoxicity against human SK-MEL-5 cells after 5 days by sulforhodamine B assay; format: functional; conditions: SK-MEL-5, 120 h; method in brief: as §2
[6] = Cytotoxicity against human H23 cells after 5 days by sulforhodamine B assay; format: functional; conditions: NCI-H23, 120 h; method in brief: as §2
MDA-MB-231 = assay: Cytotoxicity against human MDA-MB-231 cells after 5 days by sulforhodamine B assay; format: functional; conditions: MDA-MB-231, 120 h; method in brief: as §2
[7] = biological target: Serine/threonine-protein kinase PLK4 (Homo sapiens, UniProt O00444); assay: Inhibition of PLK4 (unknown origin) by indirect ELISA detection system
Serine/threonine-protein kinase PLK4, sequence (O00444 whole entry): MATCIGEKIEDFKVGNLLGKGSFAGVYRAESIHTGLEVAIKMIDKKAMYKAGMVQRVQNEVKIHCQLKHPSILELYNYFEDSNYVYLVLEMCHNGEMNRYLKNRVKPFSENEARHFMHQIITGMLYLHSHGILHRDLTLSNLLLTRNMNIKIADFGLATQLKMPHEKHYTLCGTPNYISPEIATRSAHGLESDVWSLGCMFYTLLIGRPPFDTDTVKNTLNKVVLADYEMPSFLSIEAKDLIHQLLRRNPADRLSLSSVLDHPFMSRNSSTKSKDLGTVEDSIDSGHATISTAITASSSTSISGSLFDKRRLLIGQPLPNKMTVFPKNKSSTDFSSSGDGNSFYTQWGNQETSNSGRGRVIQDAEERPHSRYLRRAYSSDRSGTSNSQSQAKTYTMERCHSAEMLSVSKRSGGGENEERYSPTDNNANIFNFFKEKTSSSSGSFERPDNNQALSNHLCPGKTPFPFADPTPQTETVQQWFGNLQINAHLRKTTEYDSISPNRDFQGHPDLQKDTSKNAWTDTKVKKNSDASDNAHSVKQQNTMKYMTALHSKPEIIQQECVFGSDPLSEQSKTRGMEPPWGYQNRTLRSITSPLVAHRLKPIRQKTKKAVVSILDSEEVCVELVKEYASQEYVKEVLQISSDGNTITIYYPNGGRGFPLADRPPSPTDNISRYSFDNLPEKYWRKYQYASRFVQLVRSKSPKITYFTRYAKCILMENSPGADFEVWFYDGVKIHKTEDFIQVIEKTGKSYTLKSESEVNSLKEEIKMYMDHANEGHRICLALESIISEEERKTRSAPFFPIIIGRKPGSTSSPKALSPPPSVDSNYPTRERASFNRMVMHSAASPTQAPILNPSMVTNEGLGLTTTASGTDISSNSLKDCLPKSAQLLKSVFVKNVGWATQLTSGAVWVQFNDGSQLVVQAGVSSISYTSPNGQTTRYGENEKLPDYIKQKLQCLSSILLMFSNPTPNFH

BT-474 = assay: Cytotoxicity against human BT474 cells after 5 days by sulforhodamine B assay; format: functional; conditions: BT-474, 120 h; method in brief: as §2
[8] = AUCinfinity in Sprague-Dawley rat at 1 mg/kg, iv by LC-MS/MS analysis; format: ADME, organism-based; set-up: time infinity, dose 1 mg/kg, route intravenous; conditions: plasma
DU-145 = assay: Cytotoxicity against human DU145 cells after 5 days by sulforhodamine B assay; format: functional; conditions: DU-145, 120 h; method in brief: as §2
SW48 [9] = assay: Cytotoxicity against human SW48 cells after 5 days by sulforhodamine B assay; format: functional; conditions: SW48, 120 h; method in brief: as §2
[10] = Cytotoxicity against human SKOV3 cells after 5 days by sulforhodamine B assay; format: functional; conditions: SK-OV-3, 120 h; method in brief: as §2
[11] = Cmax in athymic CD1 nude mouse at 10 mg/kg, po by LC-MS/MS analysis; format: ADME, organism-based; set-up: dose 10 mg/kg, route oral; conditions: athymic CD1 nude, in vivo
[12] = Half life in dog liver microsomes at 1 uM by LC-MS analysis; format: ADME, Canis lupus familiaris
A2780 = assay: Cytotoxicity against human A2780 cells after 5 days by sulforhodamine B assay; format: functional; conditions: A2780, 120 h; method in brief: as §2
[13] = Plasma protein binding in rat; format: ADME, cell-free; conditions: read-out: PPB (converted)
HCT-116 = assay: Induction of chromosome segregation defect in human HCT116 cells assessed as anaphase and telophase cells with lagging chromosomes at 500 nM incubated for 6 hrs post double thymidine block by DAPI staining-based immunofluorescence microscopic analysis (reference value: 19 +/- 2%); format: functional
[14] = biological target: T1, Dual specificity protein kinase TTK (Homo sapiens, UniProt P33981); assay: Competitive inhibition of amino terminal GST-fused full length human TTK using His6-SUMO-TTK-N as substrate by Lineweaver-Burk plot analysis in presence of ATP; conditions: read-out: Ki(app)
T1 sequence (P33981 whole entry): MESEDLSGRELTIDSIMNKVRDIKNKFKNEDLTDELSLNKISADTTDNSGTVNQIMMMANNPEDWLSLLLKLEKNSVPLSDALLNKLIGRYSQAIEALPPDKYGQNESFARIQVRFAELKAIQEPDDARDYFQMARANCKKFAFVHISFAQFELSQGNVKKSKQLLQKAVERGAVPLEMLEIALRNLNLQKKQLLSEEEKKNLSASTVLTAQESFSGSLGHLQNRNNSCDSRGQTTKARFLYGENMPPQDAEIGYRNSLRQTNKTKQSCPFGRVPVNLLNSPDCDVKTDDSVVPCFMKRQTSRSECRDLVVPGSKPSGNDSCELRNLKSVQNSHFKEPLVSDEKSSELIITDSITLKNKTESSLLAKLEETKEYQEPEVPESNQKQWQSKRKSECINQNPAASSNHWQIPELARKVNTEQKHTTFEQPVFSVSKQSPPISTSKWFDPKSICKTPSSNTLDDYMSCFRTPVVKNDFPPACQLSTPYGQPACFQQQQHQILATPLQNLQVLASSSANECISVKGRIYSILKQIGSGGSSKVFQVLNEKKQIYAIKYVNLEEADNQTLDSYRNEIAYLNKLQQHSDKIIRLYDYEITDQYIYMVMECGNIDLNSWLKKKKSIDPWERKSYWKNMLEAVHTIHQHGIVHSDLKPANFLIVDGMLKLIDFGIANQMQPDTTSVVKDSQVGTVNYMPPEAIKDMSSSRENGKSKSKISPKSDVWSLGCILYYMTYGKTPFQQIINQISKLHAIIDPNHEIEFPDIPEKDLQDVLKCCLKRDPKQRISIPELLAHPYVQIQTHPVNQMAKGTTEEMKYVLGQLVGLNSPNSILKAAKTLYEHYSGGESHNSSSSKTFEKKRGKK

[15] = Cytotoxicity against human HCT116 cells after 5 days by sulforhodamine B assay; format: functional, HCT-116; method in brief: as §2
[16] = biological target: Maternal embryonic leucine zipper kinase (Homo sapiens, UniProt Q14680); assay: Inhibition of human MELK by millipore radiometric assay; method in brief: as §1
Maternal embryonic leucine zipper kinase, sequence (Q14680 whole entry): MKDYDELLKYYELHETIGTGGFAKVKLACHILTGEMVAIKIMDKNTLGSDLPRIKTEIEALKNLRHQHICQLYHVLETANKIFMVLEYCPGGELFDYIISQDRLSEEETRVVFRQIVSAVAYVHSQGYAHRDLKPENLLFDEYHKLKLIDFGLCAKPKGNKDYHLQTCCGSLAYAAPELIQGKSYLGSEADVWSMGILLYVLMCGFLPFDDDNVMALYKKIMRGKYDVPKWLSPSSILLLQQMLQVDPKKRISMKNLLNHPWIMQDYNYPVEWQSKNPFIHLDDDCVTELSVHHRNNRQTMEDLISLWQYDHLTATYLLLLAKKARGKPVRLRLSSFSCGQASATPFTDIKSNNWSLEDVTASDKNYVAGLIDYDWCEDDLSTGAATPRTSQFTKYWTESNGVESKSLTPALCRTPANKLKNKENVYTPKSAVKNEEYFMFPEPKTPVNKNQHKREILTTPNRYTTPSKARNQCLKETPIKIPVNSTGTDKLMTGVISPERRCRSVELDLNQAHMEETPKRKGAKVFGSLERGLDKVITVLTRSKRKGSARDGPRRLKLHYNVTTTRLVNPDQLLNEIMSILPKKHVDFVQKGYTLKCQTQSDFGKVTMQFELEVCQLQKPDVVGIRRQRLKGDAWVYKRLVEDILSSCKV

[17] = Clearance in Sprague-Dawley rat at 1 mg/kg, iv by LC-MS/MS analysis; format: ADME, organism-based; set-up: dose 1 mg/kg, route intravenous; conditions: in vivo
[18] = biological target: Mast/stem cell growth factor receptor Kit (Homo sapiens, UniProt P10721); assay: Inhibition of human cKit by millipore radiometric assay; method in brief: as §1
Mast/stem cell growth factor receptor Kit, sequence (P10721 whole entry): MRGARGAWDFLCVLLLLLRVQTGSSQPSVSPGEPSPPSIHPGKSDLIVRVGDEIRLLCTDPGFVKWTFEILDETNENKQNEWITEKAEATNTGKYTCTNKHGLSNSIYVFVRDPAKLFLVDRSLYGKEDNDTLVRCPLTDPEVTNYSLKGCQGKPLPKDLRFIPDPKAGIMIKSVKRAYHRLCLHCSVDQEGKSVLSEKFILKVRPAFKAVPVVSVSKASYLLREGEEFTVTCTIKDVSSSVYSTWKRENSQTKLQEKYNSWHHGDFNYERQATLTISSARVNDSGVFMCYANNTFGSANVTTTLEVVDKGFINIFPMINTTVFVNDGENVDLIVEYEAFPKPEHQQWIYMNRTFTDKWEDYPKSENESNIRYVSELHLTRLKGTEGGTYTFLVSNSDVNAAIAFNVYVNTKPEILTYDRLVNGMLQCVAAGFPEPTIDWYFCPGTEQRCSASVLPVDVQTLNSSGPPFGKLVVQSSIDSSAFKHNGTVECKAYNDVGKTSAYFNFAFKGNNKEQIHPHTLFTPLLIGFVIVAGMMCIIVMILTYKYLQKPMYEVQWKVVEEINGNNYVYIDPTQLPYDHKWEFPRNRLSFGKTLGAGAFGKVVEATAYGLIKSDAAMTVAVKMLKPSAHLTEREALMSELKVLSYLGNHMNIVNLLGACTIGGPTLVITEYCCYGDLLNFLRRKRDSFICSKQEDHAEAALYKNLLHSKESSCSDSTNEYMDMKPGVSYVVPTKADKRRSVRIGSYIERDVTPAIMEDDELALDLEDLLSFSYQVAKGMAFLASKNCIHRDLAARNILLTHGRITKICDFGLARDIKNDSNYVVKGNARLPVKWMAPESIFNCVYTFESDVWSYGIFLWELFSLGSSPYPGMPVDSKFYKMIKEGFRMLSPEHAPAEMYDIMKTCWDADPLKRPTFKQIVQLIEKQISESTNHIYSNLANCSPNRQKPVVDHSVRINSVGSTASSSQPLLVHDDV

[19] = Half life in human liver microsomes at 1 uM by LC-MS analysis; format: ADME
[20] = Cytotoxicity against human SKBR3 cells after 5 days by sulforhodamine B assay; format: functional; conditions: SK-BR-3, 120 h; method in brief: as §2
[21] = biological target: Aurora kinase B/Inner centromere protein (Homo sapiens, UniProt Q96GD4); assay: Inhibition of AURKB/INCENP (unknown origin) preincubated for 15 mins prior to ATP addition by FRET-based homogenous assay; format: protein-complex assay
Aurora kinase B/Inner centromere protein, sequence (Q96GD4 whole entry): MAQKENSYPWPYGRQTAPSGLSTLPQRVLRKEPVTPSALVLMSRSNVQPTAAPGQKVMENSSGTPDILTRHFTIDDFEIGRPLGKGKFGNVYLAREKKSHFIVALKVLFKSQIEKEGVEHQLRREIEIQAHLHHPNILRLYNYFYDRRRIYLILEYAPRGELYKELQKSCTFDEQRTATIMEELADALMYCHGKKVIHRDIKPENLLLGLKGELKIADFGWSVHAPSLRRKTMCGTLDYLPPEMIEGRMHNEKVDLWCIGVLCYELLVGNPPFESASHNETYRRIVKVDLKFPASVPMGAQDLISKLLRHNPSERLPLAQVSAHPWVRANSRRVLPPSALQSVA
Aurora kinase B/Inner centromere protein, sequence (Q9NQS7 whole entry, further chain): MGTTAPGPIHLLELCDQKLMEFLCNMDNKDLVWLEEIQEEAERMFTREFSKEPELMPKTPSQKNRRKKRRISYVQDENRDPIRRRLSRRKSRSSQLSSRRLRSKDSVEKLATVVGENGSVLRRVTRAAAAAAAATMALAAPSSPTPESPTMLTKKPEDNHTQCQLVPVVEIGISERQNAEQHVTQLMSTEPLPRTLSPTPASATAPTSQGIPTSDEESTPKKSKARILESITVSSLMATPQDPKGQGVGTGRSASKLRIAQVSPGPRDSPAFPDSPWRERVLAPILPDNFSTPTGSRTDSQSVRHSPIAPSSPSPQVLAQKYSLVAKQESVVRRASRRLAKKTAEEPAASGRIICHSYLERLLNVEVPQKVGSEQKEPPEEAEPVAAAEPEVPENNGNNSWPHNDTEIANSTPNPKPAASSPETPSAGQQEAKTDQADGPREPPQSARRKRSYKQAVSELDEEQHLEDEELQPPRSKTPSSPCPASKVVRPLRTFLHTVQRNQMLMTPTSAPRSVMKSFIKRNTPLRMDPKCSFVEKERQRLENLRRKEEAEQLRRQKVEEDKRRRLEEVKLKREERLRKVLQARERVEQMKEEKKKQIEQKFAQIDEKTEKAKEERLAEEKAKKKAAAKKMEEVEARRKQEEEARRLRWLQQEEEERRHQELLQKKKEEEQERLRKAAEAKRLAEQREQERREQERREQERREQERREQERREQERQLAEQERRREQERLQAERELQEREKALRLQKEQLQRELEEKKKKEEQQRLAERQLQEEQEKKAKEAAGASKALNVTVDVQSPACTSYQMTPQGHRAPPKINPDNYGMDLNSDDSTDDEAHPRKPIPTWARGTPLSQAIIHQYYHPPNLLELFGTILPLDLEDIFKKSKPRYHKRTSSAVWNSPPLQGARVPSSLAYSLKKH
Method in brief: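 The enzyme was AURKB/INCENP in a FRET-based homogeneous assay run to kit specifications, with ATP at 128 μM. […] Each IC50 came from a single determination, reported with its standard fitting error.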

[22] = Half life in iv dosed dog; format: ADME, organism-based, Canis lupus familiaris; conditions: in vivo
T47D = assay: Cytotoxicity against human T47D cells after 5 days by sulforhodamine B assay; format: functional; conditions: 120 h; method in brief: as §2

## O=C(N[C@@H](c1ccccn1)C1CC1)c1ccc2[nH]nc(-c3ccc(N4[C@H]5CC[C@H]4CC(O)C5)cc3)c2c1 (stereo in doubt; 75)
SW48 [1]
  inhibition in vivo at 30 mg/kg: 66%
[2]
  MTD at 504 h: 35 mg/kg
[3]
  bioavailability: 44%
[4]
  IC50: 2.8 µM
[5]
  GI50: 0.06 µM
SK-MEL-5
  GI50: 0.02 µM
[6]
  GI50: 0.036 µM
MDA-MB-231
  GI50: 0.07 µM
[7]
  IC50: 0.13 µM
BT-474
  GI50: 0.015 µM
[8]
  AUC(0-inf): 250 ng·h/mL
DU-145
  GI50: 0.017 µM
SW48 [9]
  GI50: 0.019 µM
[10]
  GI50: 0.017 µM
[11]
  Cmax: 2000 ng/mL
[12]
  half-life at 1 µM: > 1 h
A2780
  GI50: 0.02 µM
[13]
  fraction unbound: 0.069
HCT-116
  Activity: 94%
[14]
  Ki: 0.0007 µM
[15]
  GI50: 0.017 µM
[16]
  IC50: 0.16 µM
[17]
  clearance: 66 mL/min/kg
[18]
  IC50: > 30 µM
[19]
  half-life at 1 µM: > 1 h
[20]
  GI50: 0.008 µM
[21]
  IC50: 1.3 µM
[22]
  half-life: 1.2 h
T47D
  GI50: 0.02 µM

From ChEMBL document CHEMBL3421533, “The Discovery of Orally Bioavailable Tyrosine Threonine Kinase (TTK) Inhibitors: 3-(4-(heterocyclyl)phenyl)-1H-indazole-5-carboxamides as Anticancer Agents” (J Med Chem, 2015)
